# Bioassay records deposited in PubChem by Johns Hopkins Ion Channel Center.
# Hits are enriched below; roughly 2.3% of the tested compounds scored in any of these assays.
# TRPC4 agonist – activators of mouse TRPC4 channel, primary screen, Fluo4 calcium, HEK293 TRPC4beta/mu-opioid cells; B-score at 10 µM; Fluo4 calcium fluorescence; hits give high values; actives 0.49% (n = 310,000);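 active means B-score above 5 SD of library B-scores, and initial fluorescence ratio not above library mean plus 5 SD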;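 further: positive B-score marks a calcium rise read as TRPC4 activation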
# Target sequence (Q9QUQ5 whole entry, looked up): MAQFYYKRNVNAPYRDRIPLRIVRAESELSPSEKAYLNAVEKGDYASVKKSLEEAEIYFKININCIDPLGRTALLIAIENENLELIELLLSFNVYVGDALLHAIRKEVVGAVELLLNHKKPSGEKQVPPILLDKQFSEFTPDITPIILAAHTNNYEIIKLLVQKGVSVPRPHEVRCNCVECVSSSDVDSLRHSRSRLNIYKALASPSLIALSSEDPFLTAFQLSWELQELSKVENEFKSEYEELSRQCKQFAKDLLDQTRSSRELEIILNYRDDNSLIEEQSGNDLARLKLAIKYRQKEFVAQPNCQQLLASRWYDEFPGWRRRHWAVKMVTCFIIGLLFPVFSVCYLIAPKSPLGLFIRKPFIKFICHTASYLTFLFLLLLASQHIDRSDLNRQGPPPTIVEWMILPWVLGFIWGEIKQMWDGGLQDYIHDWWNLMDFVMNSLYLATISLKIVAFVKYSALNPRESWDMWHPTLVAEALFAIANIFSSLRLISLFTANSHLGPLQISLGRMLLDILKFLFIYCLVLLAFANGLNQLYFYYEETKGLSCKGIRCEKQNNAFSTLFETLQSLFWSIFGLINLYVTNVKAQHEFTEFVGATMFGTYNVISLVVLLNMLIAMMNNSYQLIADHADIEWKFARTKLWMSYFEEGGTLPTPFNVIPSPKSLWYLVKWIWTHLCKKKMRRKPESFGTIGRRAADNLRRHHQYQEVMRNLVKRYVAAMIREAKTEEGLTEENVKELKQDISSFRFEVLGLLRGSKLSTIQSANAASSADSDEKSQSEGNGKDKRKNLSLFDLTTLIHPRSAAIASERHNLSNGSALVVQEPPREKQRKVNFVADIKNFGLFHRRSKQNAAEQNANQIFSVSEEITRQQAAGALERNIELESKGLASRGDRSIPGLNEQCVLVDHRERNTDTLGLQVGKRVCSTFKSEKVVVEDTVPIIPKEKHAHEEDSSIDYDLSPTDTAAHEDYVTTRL
#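 Assay system – TRPC4beta and mu-opioid receptor HEK293 stable cells · Measured by – Fluo4 fluorescence, kinetic · Schedule – dye loading 45 min room temperature, 110 s kinetic read · Read-out – B-scored integrated calcium fluorescence ratio · Controls – buffer and maximal DAMGO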
# TRPC4 potent – positive allosteric modulators of TRPC4, primary screen, cell-based, mouse TRPC4beta, HEK293 mu-opioid, Fluo-4 calcium | Short transient receptor potential channel 4 (Mus musculus), Q9QUQ5 | DAMGO EC20, Fluo-4 Ca2+ flux; hits give high values | B-score at 10 µM | actives 0.42% (n = 310,000);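 active means B-score of calcium response area above 5 SD of library B-scores, with initial fluorescence ratio within 5 SD of library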
# TRPC4 inh – inhibitors of mouse TRPC4 channel, primary screen, Fluo4 calcium, HEK293 TRPC4beta/mu-opioid cells | DAMGO-evoked Fluo4 calcium flux; hits give low values | B-score at 10 µM | actives 0.39% (n = 300,000) | AID 2247, 2010;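 active means B-score over 3 SD under the library average, no early fluorescence shift, positive overall ratio signal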
#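 Material: HEK293 cells with stable TRPC4beta plus mu-opioid receptor expression; probe or stimulus: DAMGO in two steps, submaximal then maximal; technique: Fluo4 calcium fluorescence by kinetic imaging, 5 s 1 Hz baseline; measure: integrated fluorescence ratio relative to baseline, converted to per-well B score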
# TRPC6 act – mouse TRPC6 channel activators, primary screen, cell-based, HEK293, membrane potential dye. HEK293-TRPC6 membrane potential dye fluorescence; hits give high values. B-score at 10 µM. actives 0.13% (n = 310,000). AID 2550, 2010;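 active means B-score of the integrated fluorescence ratio above library mean plus 3 SD, and starting fluorescence ratio within library mean plus 5 SD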;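 further: higher score means more depolarization so channel activation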
# TRPC6 inh – mouse TRPC6 channel inhibitors, primary screen, cell-based, HEK293, membrane potential dye; B-score at 10 µM; actives 1.1% (n = 310,000); AID 2553, 2010; Short transient receptor potential channel 6 (Mus musculus), Q61143; ACh-evoked depolarization; hits give low values;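 active means B-score under library mean minus 3 SD, initial fluorescence not abnormally high, positive integrated signal ratio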;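 further: B-score derived from integrated fluorescence ratio over the kinetic read; more negative B-score means stronger inhibition of depolarization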
# Numbers stand for hits; 0 = inactive.
SMILES,TRPC4 agonist,TRPC4 potent,TRPC4 inh,TRPC6 act,TRPC6 inh
CCOC(=O)N1CCC(NC(=O)c2cc(COc3ccccc3SC)on2)CC1,0,0,0,0,0
CC(=O)Nc1ccc(S(=O)(=O)Nc2nc3ccccc3nc2N2CCCCCC2)cc1,0,12,0,0,0
COc1ccc(N(CC(=O)NCCC2=CCCCC2)S(=O)(=O)c2ccc(C)cc2)cc1,0,0,0,0,0
COc1ccc(CNCc2cc3c(cc2[N+](=O)[O-])OCO3)cc1,0,0,0,0,-5.3
O=S(=O)(Nc1ccc(F)cc1)c1ccc(NS(=O)(=O)c2cccs2)cc1,0,11,0,0,0
COc1ccc(NC(=O)CN(C)CCOc2ccc(Cl)cc2)cc1OC,0,15,0,0,0
CC(=O)N1CCCc2cc(S(=O)(=O)CCC(=O)Nc3cccc(C)c3C)ccc21,0,0,0,0,0
N=C1C(c2nc3ccccc3s2)=C(O)CN1Cc1ccccc1,0,0,0,0,0
COc1ccc(C(CNC(=O)c2ccc(S(=O)(=O)N(C)C)cc2)N(C)C)cc1 (configuration not stated),242,0,0,0,0
Cc1cccc(/C=N/NC(=O)c2cccc(Cl)c2)n1,0,21,0,0,0
Cc1ccc(N(CC(=O)NC2CCCC2)C(=O)CNC(=O)c2cccs2)cc1F,0,0,-7,0,0
CN(C)C(CNC(=O)c1ccc(Br)cc1)c1ccco1 (configuration not stated),63,0,0,0,0
CC(C)(C)[C@@H]1C=C(C(=O)NCc2ccccc2)O[C@H](OCc2ccc(CO)cc2)C1,0,13,0,0,0
Cc1cc(C)cc(NC(=O)CCN2CCOCC2)c1,0,0,0,0,0
Cc1ccc(C(=O)NCCCNC(=O)Cc2ccccc2)cn1,0,0,0,0,0
CNCc1ccccc1Sc1cccc2ccccc12,46,0,-6,0,0
c1ccc(CCNCCCOc2cccc3ccccc23)cc1,66,0,0,0,0
C#CCOCCOCCOCCNc1nc(N2CCN(C(=O)C([C@@H](C)CC)n3cc(C(N)COC(=O)C(F)(F)F)nn3)CC2)nc(N2CCN(C(=O)[C@H](Cc3cc4ccccc4[nH]3)n3cc(C(N)CO)nn3)CC2)n1 (some centres not stated),57,0,-6,0,0
Cc1ccc(-c2nnc(N3CCC(C)CC3)c3ccccc23)cc1C,0,63,0,0,0
Cc1ccc(C(=O)NC(=S)Nc2c(C)ccc3nsnc23)cc1,0,0,-5,0,0
COc1cc2c(cc1OC)CN(S(=O)(=O)c1cccs1)CC2,0,0,0,0,0
COC(=O)CS(=O)(=O)c1cc(Br)cc2c1N(C(C)=O)CC2,0,0,0,0,0
O=C(Cn1c(=O)c2cccn2c2cccnc21)N1CCN(c2ccc(Cl)cc2)CC1,0,0,0,0,0
O=C(NNC(=O)c1sc2ccccc2c1Cl)Nc1ccc(Cl)cc1,0,0,0,0,0
Cc1ccc(-n2cc(CNC(C)c3cnn(C)c3C)c(-c3ccc(F)cc3)n2)cc1 (configuration not stated),184,0,0,0,0
SMILES,TRPC4 agonist,TRPC4 potent,TRPC4 inh,TRPC6 act,TRPC6 inh
CCOc1ccc(CSC(=N)N)cc1,0,0,0,0,0
CCCN(CCC)CCCNC(=O)c1cc2c(-c3ccc(OC)c(OC)c3)nn(C)c2s1,114,0,0,0,0
O=C(CN1C(=O)c2ccccc2C1=O)Nc1ccccc1C(F)(F)F,0,0,0,0,0
CC1CCN(CCCNS(=O)(=O)c2cc(Br)cc3c2N(C(=O)C2CC2)CC3)CC1,105,0,0,0,0
O=C(Nc1ccnn1C1CCN(CCCC2CCCC2)CC1)c1ccccc1Cl,0,0,-8,0,0
Cc1nnc(N/N=C/c2ccccc2C(F)(F)F)n1N,0,0,0,0,0
Nc1c2c(nc3sc4c(c13)CCCC4)CCCCCC2,0,0,0,0,0
CCOC(=O)C1(CCCc2ccccc2)CCN(Cc2cnc(C)s2)CC1,74,0,0,0,0
Cc1ccc(S(=O)(=O)Nc2ccccc2N2CCOCC2)cc1,0,0,0,0,0
COCCCNc1nc2c(c(=O)n(Cc3ccc(OC)cc3)c(=O)n2C)n1C,0,0,0,0,0
O=C(NCC(c1ccco1)N1CCCC1)c1sc2ccccc2c1Cl (configuration not stated),43,0,0,0,0
Clc1cccc(Cl)c1C1Nc2cccc3cccc(c23)N1,0,0,0,0,-5.5
COc1ccc(/C=C2/SC(=S)N(CCCC(=O)Nc3ccccc3C(=O)O)C2=O)cc1,0,0,-6,0,0
Cc1ccc(C(=O)NCC(=O)OC(C)C(=O)NC2CCCc3ccccc32)cc1 (configuration not stated),0,0,0,0,0
COc1cccc(CNC(=O)c2ccc(C)c(NC3=NC4CS(=O)(=O)CC4S3)c2)c1 (configuration not stated),0,0,0,0,0
Cc1c(C(=O)c2ccc([N+](=O)[O-])cc2)c(=O)n(C)c(=O)n1C,0,0,0,0,0
CCOc1ccc(-n2cnnn2)cc1S(=O)(=O)NCc1ccccc1,0,0,-7,0,0
O=C(c1ccc2c(c1)OCCO2)N1CCN(c2ncc(C(F)(F)F)cc2Cl)CC1,49,0,0,0,0
CCOC(=O)Cn1nc(C)c(NC(=O)c2ccc(Cl)c([N+](=O)[O-])c2)c1C,0,0,0,0,0
OC(CNCCc1ccccc1)COc1ccc(OCC(O)CNCCc2ccccc2)cc1 (configuration not stated),0,22,0,0,0
CCS(=O)(=O)N1CCC(NC(=O)C(Cc2ccc(OC)c(OC)c2)NC(C)=O)CC1 (configuration not stated),0,0,0,0,0
CCOc1ccc(C(=O)N2CCN(S(=O)(=O)c3cccs3)CC2)c(OCC)c1,0,0,0,0,0
CN1C=CC=C/C1=C1\SC(=S)N(c2ccccc2)C1=O,0,0,0,0,0
CCOC(=O)c1c(NC(=O)C2CCCO2)sc(C)c1C (configuration not stated),0,0,0,0,0
CC(CN1CCOCC1)OC(=O)c1ccccc1Cl (configuration not stated),0,0,0,0,0
